Results published in ChEMBL document CHEMBL3580633, “Benzoxaborole antimalarial agents. Part 4. Discovery of potent 6-(2-(alkoxycarbonyl)pyrazinyl-5-oxy)-1,3-dihydro-1-hydroxy-2,1-benzoxaboroles” (J Med Chem, 2015).

Legend:
Plasmodium berghei [1] = test: Antiplasmodial activity against Plasmodium berghei infected in Swiss Webster mouse assessed as mouse survival at 11 mg/kg, po dosed once daily for 4 consecutive days beginning 1 hr after initial infection and measured on day 12 post infection by Giemsa staining method; assay type: functional
Summary of the method: (§1)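 Female Swiss Webster mice (about 20 g) infected ip with 6 × 10^6 P. berghei-infected erythrocytes. Oral gavage once daily for 4 days, starting 1 h after infection. Vehicle PEG300/propylene glycol/water (55/25/20 by weight). Giemsa-smear parasitemia counted daily from day 4. Mice euthanised above 50% parasitemia. Survival followed to day 21, 5 mice per dose, chloroquine 30 mg/kg as reference.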

Plasmodium berghei [2] = test: Antiplasmodial activity against Plasmodium berghei infected in Swiss Webster mouse assessed as mouse survival at 11 mg/kg, po dosed once daily for 4 consecutive days beginning 1 hr after initial infection and measured on day 7 post infection by Giemsa staining method; assay type: functional; summary of the method: as §1
Plasmodium berghei [3] = test: Antiplasmodial activity against Plasmodium berghei infected in Swiss Webster mouse assessed as mouse survival at 1 mg/kg, po dosed once daily for 4 consecutive days beginning 1 hr after initial infection and measured on day 7 post infection by Giemsa staining method; assay type: functional; summary of the method: as §1
Plasmodium berghei [4] = test: Antiplasmodial activity against Plasmodium berghei infected in Swiss Webster mouse assessed as mouse survival at 33 mg/kg, po dosed once daily for 4 consecutive days beginning 1 hr after initial infection and measured on day 7 post infection by Giemsa staining method; assay type: functional
Summary of the method: (§2)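 Female Swiss Webster mice (about 20 g) were infected ip with 6 × 10^6 P. berghei-infected erythrocytes from a donor mouse. They were dosed by oral gavage once daily for 4 days, starting 1 h post-infection, in PEG 300/propylene glycol/water (55/25/20 by weight). Parasitemia was read daily on Giemsa smears from day 4, and mice were euthanized above 50% parasitemia. Percent survival was tracked to 21 days.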

Plasmodium berghei [5] = test: Antiplasmodial activity against Plasmodium berghei infected in Swiss Webster mouse assessed as mouse survival at 100 mg/kg, po dosed once daily for 4 consecutive days beginning 1 hr after initial infection and measured on day 10 post infection by Giemsa staining method; assay type: functional; summary of the method: as §1
[6] = Terminal half life in CD1 mouse at 5 mg/kg, iv by HPLC coupled to tandem mass spectrometry; assay type: ADME, organism-based; conditions: in vivo, read-out: beta t1/2 (converted)
Summary of the method: (§3)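 Adult female CD-1 mice received 5 mg/kg by both the iv and the oral-gavage route. Two vehicles were used: PEG 400/dimethylacetamide/water (45/10/45, pH 5.8), or PEG 300/propylene glycol/water (55/25/20, pH 5.9). Blood samples were collected and drug was quantified by HPLC-tandem MS.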

[7] = Stability in mouse liver microsomes assessed as compound remaining at 1 uM incubated for 1 hr in presence of NADPH by LC/MS/MS method; assay type: ADME
Summary of the method: (§4)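 Compound at 1 μM final (from a 1 mg/mL DMSO stock) was incubated with mouse or human liver microsomes (0.5 mg/mL protein) in 100 mM potassium phosphate, pH 7.4, at 37 °C with shaking, with or without 1 mM NADPH. Samples were taken over 0–120 min and tested in duplicate. Reactions were quenched with cold acetonitrile plus internal standard and analyzed by LC/MS/MS.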

Plasmodium berghei [8] = test: Antiplasmodial activity against Plasmodium berghei infected in Swiss Webster mouse assessed as mouse survival at 100 mg/kg, po dosed once daily for 4 consecutive days beginning 1 hr after initial infection and measured on day 5 post infection by Giemsa staining method; assay type: functional; summary of the method: as §1
Plasmodium berghei [9] = test: Antiplasmodial activity against Plasmodium berghei infected in Swiss Webster mouse assessed as […] dosed orally once daily for 4 consecutive days beginning 1 hr after initial infection and measured on day 4 after onset of treatment by Giemsa staining method; assay type: functional; conditions: po
Summary of the method: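 In the P. berghei model, female Swiss Webster mice were infected ip with 6 × 10^6 infected erythrocytes. They were gavaged once daily for 4 days from 1 h post-infection, in PEG 300/propylene glycol/water (55/25/20 by weight), with 5 mice per dose. Parasitemia was counted on Giemsa smears. ED90 is the dose reducing parasitemia 90% versus vehicle controls 4 days after therapy began, fitted by nonlinear regression.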

Mus musculus = test: Oral bioavailability in CD1 mouse at 5 mg/kg by HPLC coupled to tandem mass spectrometry; assay type: ADME, organism-based; conditions: in vivo; summary of the method: as §3
[10] = Terminal half life in CD1 mouse at 5 mg/kg, po by HPLC coupled to tandem mass spectrometry; assay type: ADME, organism-based; conditions: in vivo, read-out: beta t1/2 (converted)
Summary of the method: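 Adult female CD-1 mice were given oral gavage at 5 mg/kg in a formulated solution, either PEG 400/dimethylacetamide/water (45/10/45, pH 5.8) or PEG 300/propylene glycol/water (55/25/20, pH 5.9). Blood samples were analysed for drug by HPLC-tandem MS, and the terminal half-life was derived.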

[11] = Clearance in CD1 mouse at 5 mg/kg, iv by HPLC coupled to tandem mass spectrometry; assay type: ADME, organism-based; conditions: in vivo; summary of the method: as §3
Plasmodium berghei [12] = test: Antiplasmodial activity against Plasmodium berghei infected in Swiss Webster mouse assessed as mouse survival at 100 mg/kg, po dosed once daily for 4 consecutive days beginning 1 hr after initial infection and measured on day 6 post infection by Giemsa staining method; assay type: functional; summary of the method: as §1
Plasmodium berghei [13] = test: Antiplasmodial activity against Plasmodium berghei infected in Swiss Webster mouse assessed as mouse survival at 33 mg/kg, po dosed once daily for 4 consecutive days beginning 1 hr after initial infection and measured on day 12 post infection by Giemsa staining method; assay type: functional; summary of the method: as §2
[14] = AUC (0 to infinity) in CD1 mouse at 5 mg/kg, po by HPLC coupled to tandem mass spectrometry; assay type: ADME, organism-based; parameters: dose 5 mg/kg, route oral, time infinity; conditions: in vivo; summary of the method: as §3
Plasmodium berghei [15] = test: Antiplasmodial activity against Plasmodium berghei infected in Swiss Webster mouse assessed as mouse survival at 11 mg/kg, po dosed once daily for 4 consecutive days beginning 1 hr after initial infection and measured on day 6 post infection by Giemsa staining method; assay type: functional; summary of the method: as §1
Plasmodium berghei [16] = test: Antiplasmodial activity against Plasmodium berghei infected in Swiss Webster mouse assessed as mouse survival at 11 mg/kg, po dosed once daily for 4 consecutive days beginning 1 hr after initial infection and measured on day 11 post infection by Giemsa staining method; assay type: functional; summary of the method: as §1
Plasmodium berghei [17] = test: Antiplasmodial activity against Plasmodium berghei infected in Swiss Webster mouse assessed as mouse survival at 33 mg/kg, po dosed once daily for 4 consecutive days beginning 1 hr after initial infection and measured on day 8 post infection by Giemsa staining method; assay type: functional; summary of the method: as §2
Plasmodium berghei [18] = test: Antiplasmodial activity against Plasmodium berghei infected in Swiss Webster mouse assessed as mouse survival at 100 mg/kg, po dosed once daily for 4 consecutive days beginning 1 hr after initial infection and measured on day 11 post infection by Giemsa staining method; assay type: functional; summary of the method: as §1
[19] = Volume of distribution at steady state in CD1 mouse at 5 mg/kg, iv by HPLC coupled to tandem mass spectrometry; assay type: ADME, organism-based; conditions: in vivo, read-out: Vdss; summary of the method: as §3
Plasmodium berghei [20] = test: Antiplasmodial activity against Plasmodium berghei infected in Swiss Webster mouse assessed as mouse survival at 3 mg/kg, po dosed once daily for 4 consecutive days beginning 1 hr after initial infection and measured on day 9 post infection by Giemsa staining method; assay type: functional; summary of the method: as §1
[21] = Tmax in CD1 mouse at 5 mg/kg, po by HPLC coupled to tandem mass spectrometry; assay type: ADME, organism-based; conditions: in vivo; summary of the method: as §3
Liver microsome = test: Stability in human liver microsomes assessed as compound remaining at 1 uM incubated for 1 hr in presence of NADPH by LC/MS/MS method; assay type: ADME; summary of the method: as §4
Plasmodium berghei [22] = test: Antiplasmodial activity against Plasmodium berghei infected in Swiss Webster mouse assessed as mouse survival at 33 mg/kg, po dosed once daily for 4 consecutive days beginning 1 hr after initial infection and measured on day 6 post infection by Giemsa staining method; assay type: functional; summary of the method: as §2

Row | Structure (SMILES) | survival at 11 mg/kg (Plasmodium berghei [1]) [%] | survival at 11 mg/kg (Plasmodium berghei [2]) [%] | survival at 1 mg/kg (Plasmodium berghei [3]) [%] | survival at 33 mg/kg (Plasmodium berghei [4]) [%] | survival at 100 mg/kg (Plasmodium berghei [5]) [%] | half-life [6] [min] | Stability [7] [%] | survival at 100 mg/kg (Plasmodium berghei [8]) [%] | ED90 (Plasmodium berghei [9]) [mg/kg] | F (Mus musculus) [%] | half-life [10] [min] | clearance [11] [mL/min/kg] | survival at 100 mg/kg (Plasmodium berghei [12]) [%] | survival at 33 mg/kg (Plasmodium berghei [13]) [%] | AUC(0-inf) [14] [ng·h/mL] | survival at 11 mg/kg (Plasmodium berghei [15]) [%] | survival at 11 mg/kg (Plasmodium berghei [16]) [%] | survival at 33 mg/kg (Plasmodium berghei [17]) [%] | survival at 3 mg/kg (Plasmodium berghei [20]) [%] | survival at 33 mg/kg (Plasmodium berghei [22]) [%] | other results
1 | COC(=O)c1cnc(Oc2ccc3c(c2)B(O)OC3)cn1 | 0 | 100 | 100 | 100 | 100 | 18 | 0 | 100 | 7 | 23 | 60 | 208 | 100 | 20 | 100 | 100 | 80 | 100 | 40 | 100 | survival at 100 mg/kg (Plasmodium berghei [18]): 100%; Vd [19]: 0.926 L/kg; Tmax [21]: 15 min; Stability (Liver microsome): 0%
2 | O=C(O)c1cnc(Oc2ccc3c(c2)B(O)OC3)cn1 | 0 | 100 | 80 | 100 | 60 | – | – | 100 | 30.3 | – | – | – | 100 | 0 | – | 100 | 20 | 80 | 0 | 100 | survival at 100 mg/kg (Plasmodium berghei [18]): 60%
3 | NC(=O)c1cnc(Oc2ccc3c(c2)B(O)OC3)cn1 | – | 100 | 60 | 100 | 0 | 24 | 97 | 100 | 38.7 | 99 | 126 | 37.7 | 100 | – | 2290 | 100 | – | 100 | 0 | 100 | Vd [19]: 0.973 L/kg; Tmax [21]: 15 min; Stability (Liver microsome): 87%
4 | O=C(O)c1ccc(Oc2ccc3c(c2)B(O)OC3)cn1 | – | 100 | 60 | 100 | – | – | – | 100 | 21.1 | – | – | – | 100 | – | – | 100 | – | 60 | 0 | 100 | –
